The source made the active and inactive calls. The rule behind the calls is not given here.
Experiments:
[1] = test system: Plasmodium falciparum; test: Antiplasmodial activity against multidrug-resistant Plasmodium falciparum FCR-3 by [3H]-hypoxanthine incorporation assay; type: functional, organism-based, FCR-3/Gambia; details: Plasmodium falciparum, FCR-3/Gambia
Method in brief: (§1)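 Blood-stage P. falciparum 3D7 and FCR-3 were tested by a modified [3H]-hypoxanthine incorporation assay. Chloroquine was the reference in all runs.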

[2] = test system: Plasmodium falciparum; test: Antiplasmodial activity against chloroquine-sensitive Plasmodium falciparum 3D7 by [3H]-hypoxanthine incorporation assay; type: functional, organism-based; details: Plasmodium falciparum, 3D7; method in brief: as §1
[3] = Cytotoxicity against human HepG2A16 cells by MTT assay; type: cell-based; details: HepG2A16 cells
Method in brief: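 MTT viability assay on HepG2-A16 cells, giving CC50 values.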

[4] = Selectivity index, ratio of CC50 for human HepG2A16 cells by MTT assay to IC50 for multidrug-resistant Plasmodium falciparum FCR-3; type: toxicity; details: HepG2A16 cells, read-out: Ratio CC50/IC50
Method in brief: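 HepG2-A16 human hepatoma cells were tested by MTT viability assay to give CC50. Blood-stage activity was measured against the multidrug-resistant P. falciparum FCR-3 strain by [3H]-hypoxanthine incorporation to give IC50. SI = CC50 HepG2 / FCR-3 IC50.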

[5] = Genotoxicity in Salmonella typhimurium TA1535 harboring pSK1002 assessed as survival at 0.004 mg/ml in absence of Sprague-Dawley rat liver S9 fraction after by SOS/umu assay relative to control; type: toxicity, organism-based; details: salmonella enterica subsp. enterica serovar typhimurium, read-out: Survival
[6] = Genotoxicity in Salmonella typhimurium TA1535 harboring pSK1002 assessed as umu gene induction at 0.004 mg/ml in absence of Sprague-Dawley rat liver S9 fraction after by SOS/umu assay relative to control; type: toxicity, organism-based; details: salmonella enterica subsp. enterica serovar typhimurium, read-out: FC
[7] = Genotoxicity in Salmonella typhimurium TA1535 harboring pSK1002 assessed as survival at 0.004 mg/ml in presence of Sprague-Dawley rat liver S9 fraction after by SOS/umu assay relative to control; type: toxicity, organism-based; details: salmonella enterica subsp. enterica serovar typhimurium, read-out: Survival
[8] = Genotoxicity in Salmonella typhimurium TA1535 harboring pSK1002 assessed as umu gene induction at 0.004 mg/ml in presence of Sprague-Dawley rat liver S9 fraction after by SOS/umu assay relative to control; type: toxicity, organism-based; details: salmonella enterica subsp. enterica serovar typhimurium, read-out: FC
[9] = Genotoxicity in Salmonella typhimurium TA1535 harboring pSK1002 assessed as survival at 0.002 mg/ml in absence of Sprague-Dawley rat liver S9 fraction after by SOS/umu assay relative to control; type: toxicity, organism-based; details: salmonella enterica subsp. enterica serovar typhimurium, read-out: Survival
[10] = Genotoxicity in Salmonella typhimurium TA1535 harboring pSK1002 assessed as umu gene induction at 0.002 mg/ml in absence of Sprague-Dawley rat liver S9 fraction after by SOS/umu assay relative to control; type: toxicity, organism-based; details: salmonella enterica subsp. enterica serovar typhimurium, read-out: FC
[11] = Genotoxicity in Salmonella typhimurium TA1535 harboring pSK1002 assessed as survival at 0.002 mg/ml in presence of Sprague-Dawley rat liver S9 fraction after by SOS/umu assay relative to control; type: toxicity, organism-based; details: salmonella enterica subsp. enterica serovar typhimurium, read-out: Survival
[12] = Genotoxicity in Salmonella typhimurium TA1535 harboring pSK1002 assessed as umu gene induction at 0.002 mg/ml in presence of Sprague-Dawley rat liver S9 fraction after by SOS/umu assay relative to control; type: toxicity, organism-based; details: salmonella enterica subsp. enterica serovar typhimurium, read-out: FC
[13] = Genotoxicity in Salmonella typhimurium TA1535 harboring pSK1002 assessed as survival at 0.001 mg/ml in absence of Sprague-Dawley rat liver S9 fraction after by SOS/umu assay relative to control; type: toxicity, organism-based; details: salmonella enterica subsp. enterica serovar typhimurium, read-out: Survival
[14] = Genotoxicity in Salmonella typhimurium TA1535 harboring pSK1002 assessed as umu gene induction at 0.001 mg/ml in absence of Sprague-Dawley rat liver S9 fraction after by SOS/umu assay relative to control; type: toxicity, organism-based; details: salmonella enterica subsp. enterica serovar typhimurium, read-out: FC
[15] = Genotoxicity in Salmonella typhimurium TA1535 harboring pSK1002 assessed as survival at 0.001 mg/ml in presence of Sprague-Dawley rat liver S9 fraction after by SOS/umu assay relative to control; type: toxicity, organism-based; details: salmonella enterica subsp. enterica serovar typhimurium, read-out: Survival
[16] = Genotoxicity in Salmonella typhimurium TA1535 harboring pSK1002 assessed as umu gene induction at 0.001 mg/ml in presence of Sprague-Dawley rat liver S9 fraction after by SOS/umu assay relative to control; type: toxicity, organism-based; details: salmonella enterica subsp. enterica serovar typhimurium, read-out: FC
[17] = Genotoxicity in Salmonella typhimurium TA1535 harboring pSK1002 assessed as survival at 0.0005 mg/ml in absence of Sprague-Dawley rat liver S9 fraction after by SOS/umu assay relative to control; type: toxicity, organism-based; details: salmonella enterica subsp. enterica serovar typhimurium, read-out: Survival
[18] = Genotoxicity in Salmonella typhimurium TA1535 harboring pSK1002 assessed as umu gene induction at 0.0005 mg/ml in absence of Sprague-Dawley rat liver S9 fraction after by SOS/umu assay relative to control; type: toxicity, organism-based; details: salmonella enterica subsp. enterica serovar typhimurium, read-out: FC
[19] = Genotoxicity in Salmonella typhimurium TA1535 harboring pSK1002 assessed as survival at 0.0005 mg/ml in presence of Sprague-Dawley rat liver S9 fraction after by SOS/umu assay relative to control; type: toxicity, organism-based; details: salmonella enterica subsp. enterica serovar typhimurium, read-out: Survival
[20] = Genotoxicity in Salmonella typhimurium TA1535 harboring pSK1002 assessed as umu gene induction at 0.0005 mg/ml in presence of Sprague-Dawley rat liver S9 fraction after by SOS/umu assay relative to control; type: toxicity, organism-based; details: salmonella enterica subsp. enterica serovar typhimurium, read-out: FC
[21] = Genotoxicity in Salmonella typhimurium TA1535 harboring pSK1002 assessed as survival at 0.0002 mg/ml in absence of Sprague-Dawley rat liver S9 fraction after by SOS/umu assay relative to control; type: toxicity, organism-based; details: salmonella enterica subsp. enterica serovar typhimurium, read-out: Survival
[22] = Genotoxicity in Salmonella typhimurium TA1535 harboring pSK1002 assessed as umu gene induction at 0.0002 mg/ml in absence of Sprague-Dawley rat liver S9 fraction after by SOS/umu assay relative to control; type: toxicity, organism-based; details: salmonella enterica subsp. enterica serovar typhimurium, read-out: FC
[23] = Genotoxicity in Salmonella typhimurium TA1535 harboring pSK1002 assessed as survival at 0.0002 mg/ml in presence of Sprague-Dawley rat liver S9 fraction after by SOS/umu assay relative to control; type: toxicity, organism-based; details: salmonella enterica subsp. enterica serovar typhimurium, read-out: Survival
[24] = Genotoxicity in Salmonella typhimurium TA1535 harboring pSK1002 assessed as umu gene induction at 0.0002 mg/ml in presence of Sprague-Dawley rat liver S9 fraction after by SOS/umu assay relative to control; type: toxicity, organism-based; details: salmonella enterica subsp. enterica serovar typhimurium, read-out: FC
[25] = Solubility of the compound in DSPC:cholesterol:DSPE-PEG2000-Mal:DOPE-Rho lipid mixture at 250 uM; type: physicochemical
Method in brief: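 Compound added at 250 µM drug to the initial liposome lipid mixture (10 mM total lipid); precipitation and UV-visible absorbance above 300 nm assessed after encapsulation, removal of unencapsulated material and extraction with 1% w/v SDS in RPMI-A.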

[26] = test system: Plasmodium berghei; test: Antiplasmodial activity against Plasmodium berghei ANKA infected in mouse assessed as inhibition of parasitemia at 50 mg/kg/day, po for 4 consecutive days starting from 2 hrs post infection by MSF assay relative to control; type: functional
Method in brief: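 Swiss male mice (20 ± 2 g) infected ip with 10^7 P. berghei ANKA parasitized cells (day 0). Five per group dosed orally 2 h after infection and daily on days 0–3. Test compounds at 50 mg/kg/day in water:DMSO; chloroquine diphosphate at 3 mg/kg/day; vehicle controls. Parasitemia measured on day 4 by MSF assay; survival checked daily.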

[27] = test system: Plasmodium berghei; test: Antiplasmodial activity against Plasmodium berghei ANKA infected in mouse assessed as mouse survival time at 50 mg/kg/day, po for 4 consecutive days starting from 2 hrs post infection by MSF assay; type: functional
Method in brief: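 Swiss male mice (20 ± 2 g) infected i.p. with 10^7 P. berghei ANKA parasitized cells in 0.1 mL 0.9% saline (day 0). Oral dosing began 2 h post-infection and continued daily on days 0–3, five mice per batch. Test drugs were given at 50 mg/kg/day in water:DMSO and chloroquine diphosphate at 3 mg/kg/day; a vehicle control was included. Survival was checked daily, and parasitemia was read on day 4 by modified MSF assay.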

Row | SMILES | IC50 [1] | IC50 [2] | CC50 [3] | selectivity ratio [4] | viability at 0.004 mg/ml [5] | fold induction at 0.004 mg/ml [6] | viability at 0.004 mg/ml [7] | fold induction at 0.004 mg/ml [8] | viability at 0.002 mg/ml [9] | fold induction at 0.002 mg/ml [10] | viability at 0.002 mg/ml [11] | fold induction at 0.002 mg/ml [12] | viability at 0.001 mg/ml [13] | fold induction at 0.001 mg/ml [14] | viability at 0.001 mg/ml [15] | fold induction at 0.001 mg/ml [16] | viability at 0.0005 mg/ml [17] | fold induction at 0.0005 mg/ml [18] | viability at 0.0005 mg/ml [19] | fold induction at 0.0005 mg/ml [20] | further results
1 | OC(CCN1CCN(C(c2ccccc2)c2ccccc2)CC1)c1ccc(F)c(Cl)c1 (configuration not stated) | 1.39 µM | 5.11 µM | 269 µM | 194 | 119% | 0.8 | 87.7% | 1.2 | 103% | 1 | 73.1% | 1.1 | 105% | 1 | 91.4% | 0.5 | 117% | 0.9 | 97.7% | 0.9 | viability at 0.0002 mg/ml [21]: 110%; fold induction at 0.0002 mg/ml [22]: 0.8; viability at 0.0002 mg/ml [23]: 92.3%; fold induction at 0.0002 mg/ml [24]: 1; solubility [25]: Insoluble
2 | OC(CCN1CCN(C(c2ccccc2)c2ccccc2)CC1)c1ccc(F)cc1 (configuration not stated) | 0.62 µM | 1.08 µM | 252 µM | 406 | 97.8% | 1 | 87% | 1 | 95.9% | 1.5 | 89.6% | 1.1 | 94.9% | 1 | 95.7% | 1 | 100% | 1 | 86.4% | 1.1 | viability at 0.0002 mg/ml [21]: 102%; fold induction at 0.0002 mg/ml [22]: 1.1; viability at 0.0002 mg/ml [23]: 101%; fold induction at 0.0002 mg/ml [24]: 1; inhibition [26]: inactive; MSD [27]: 8 days; solubility [25]: Insoluble
